Our source for the Activity and logP values is ChEMBL document CHEMBL2380295, “Structure-activity studies on the side chain of a simplified analog of aplysiatoxin (aplog-1) with anti-proliferative activity” (Bioorg Med Chem, 2013).

The subject of series [1] is Human gammaherpesvirus 4. Description: Induction of EBV-early antigen expressed in human Raji cells at 10^-6 M after 48 hrs by immunofluorescence assay relative to control. The series is classed as organism-based. The following applies: human gammaherpesvirus 4, raji, 1 µM. An outline of the steps: (§1)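 Raji B-lymphoblastoid cells (5 × 10^5/mL) in RPMI 1640 with 10% FBS, with 4 mM sodium n-butyrate as synergist and test compound at 10^-7 or 10^-6 M (final DMSO 0.4%). Incubated 48 h at 37 °C under 5% CO2. Smears were stained by indirect immunofluorescence using NPC patient serum and FITC anti-human IgG. At least 500 cells counted; % EA-positive recorded; n = 3, SEM.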

For series [2], the system named is Human gammaherpesvirus 4. Description: Induction of EBV-early antigen expressed in human Raji cells at 10^-7 M after 48 hrs by immunofluorescence assay relative to control. The series is classed as organism-based. To be noted: human gammaherpesvirus 4, raji, 0.1 µM. In short, it runs like this: as §1
Series [3] in a line: Octanol-water partition coefficient, log P of the compound by HPLC analysis. The format is physicochemical. In short, it runs like this: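 log P was estimated from HPLC retention, with column dead time measured using unretained formamide.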

On to `CCCCCCCCCCCCCC(=O)O[C@@H]1[C@@H](C)[C@@]2(O)[C@@H](C=C(CO)C[C@]3(O)C(=O)C(C)=C[C@@H]23)[C@@H]2C(C)(C)[C@]12OC(C)=O` [PHORBOL MYRISTATE ACETATE], for which the figures for the Activity in the series on Human gammaherpesvirus 4 [1] and in the series on Human gammaherpesvirus 4 [2] were 31.5% and 29.4%, respectively. With `CO[C@@H](CC[C@H](C)[C@H]1O[C@@]23C[C@H](OC(=O)C[C@H]([C@@H](C)O)OC(=O)C[C@](O)(O2)[C@H](C)CC3(C)C)[C@@H]1C)c1cc(O)ccc1Br` [APLYSIATOXIN], the logP in series [3] is 5.4.
